Consider one molecule from ChEMBL document CHEMBL1143730, “Probing the bioactive constituents from chemotypes of the sponge Psammocinia aff. bulbosa” (J Nat Prod, 2007).

Values after ≈ are worked out from the molar mass of the structure shown.

One series concerns HT-29. Nature of the series: Growth inhibition of HT29 cells. To be noted: Homo sapiens. Format: functional, cell-based. The method in brief: (§1)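 Cells seeded at 5×10^4 per T25 flask in RPMI 1640 with 15% BCS, pen/strep and glutamine. After 3 days (log phase, 5×10^5 cells/flask), compound was added at 10 to 10^-5 μg/mL. After 3 more days, cells were trypsinized and viable and dead cells counted by 0.08% trypan blue exclusion. IC50 determined.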

The test system of series [1] is HCT-116. As to the kind of experiment: Survivability of human HCT116 cells assessed as cell kill at >=3 ng/mL after 2 hrs. The series is classed as functional.
Series [2] relates to HCT-116. As to the kind of experiment: Antitumor activity in human HCT116 tumor-bearing SCID mouse at 62 ug/kg bolus injection after 23 days relative to control. Format: functional. In short, it runs like this: (§2)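 SCID mice (>17 g, weights within 5 g) implanted subcutaneously with 10⁶ tissue-culture-derived HCT-116 cells, 5 per group. Starting 1 day after inoculation, a single intravenous tail-vein bolus (drug at […], 0.25 mL) was given in DMSO diluted 1:1 with Cremophor–propylene glycol (40:60), then ≥20-fold in saline. Tumor weight followed daily. Minimum %T/C reported. Sacrifice at day 30.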

In a further series the test system is MDA-MB-231. Nature of the series: Growth inhibition of MDA-MB-231 cells. The series is classed as functional, cell-based. The conditions noted are these: Homo sapiens. In short, it runs like this:
as §1

Series [3] deals with HCT-116. Nature of the series: Survivability of human HCT116 cells assessed as cell kill at >= 2 ng/mL after 24 hrs. The series is classed as functional.
For a further series, the system named is L1210. Nature of the series: Growth inhibition of L1210 cells. To be noted: Mus musculus. The series is classed as functional, cell-based. In short, it runs like this:
as §1

Series [4] concerns HCT-116. As to the kind of experiment: Survivability of human HCT116 cells assessed as cell kill at >=120 pg/mL after 168 hrs. Format: functional.
In the next series the test system is Mus musculus. As to the kind of experiment: Toxicity in SCID mouse at 125 ug/kg bolus injection. The conditions noted are these: in vivo, 0.125 mg/kg. The series is classed as organism-based. In short, it runs like this: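 HCT-116 tumor-bearing SCID mice (>17 g, 5 per group). Single intravenous tail-vein bolus of 125 μg/kg (drug at […], 0.25 mL) started 1 day after subcutaneous inoculation of 10⁶ cells. Vehicle was DMSO diluted 1:1 with Cremophor–propylene glycol (40:60), then ≥20-fold in saline. Mice were monitored until sacrifice at day 30.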

Series [5] can be described thus: Growth inhibition of H125 cells. The conditions noted are these: Homo sapiens, NCI-H125. The series is classed as functional, cell-based. The method in brief:
as §1

In series [6] the test system is HCT-116. Nature of the series: Antitumor activity in human HCT116 tumor-bearing SCID mouse at 31 ug/kg bolus injection after 23 days relative to control. The series is classed as functional. In short, it runs like this:
as §2

In the case of `C=C(C)C[C@H](OC)[C@H](O)C(=O)N[C@@H](OC)C1C[C@@H](O)C(C)(C)[C@@H](C[C@H](O)[C@@H](C)[C@@H]2Cc3c(C)c(O)cc(O)c3C(=O)O2)O1` (stereo not given in full) [IRCINIASTATIN], the half-inhibitory concentration (IC50) in the series with HT-29 worked out at 5 ng/mL (≈ 8.2 nM); in the series on MDA-MB-231, 0.2 ng/mL (≈ 0.328 nM); with L1210, 0.18 ng/mL (≈ 0.295 nM); in [5], 0.12 ng/mL (≈ 0.197 nM). Further, the Survival in the series with HCT-116 [1], with HCT-116 [3] and in the series with HCT-116 [4] was 90% each time. In addition, the Activity is recorded as 75% in the series with HCT-116 [2], “Toxic” in the series with Mus musculus and 86% with HCT-116 [6].

By IC50 is commonly meant the concentration needed to halve the response being measured. A higher IC50 goes with weaker potency in that assay.
